Converted amounts (≈) assume the structure as drawn.
How the values were obtained:
Assay type in all cases: functional
Mycobacterium avium [1] = experiment: Minimum Inhibitory Concentration against clinical isolates of Mycobacterium avium complex ATCC 49601
In short: (§1)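 Broth macrodilution in tubes of modified Middlebrook 7H10 broth (agar and malachite green omitted) with 10% OADC and 0.05% Tween 80 at pH 5.8. Cultures were grown 3 days at 37 °C on a rotary shaker, then diluted with 7H10 broth to 1 Klett unit/mL. Stocks were made in water or DMSO and filter-sterilised; 2-fold serial dilutions were tested. Tubes shaken 7–10 days at 37 °C, with a drug-free control. MIC = lowest concentration (μg/mL) with no visible turbidity.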

Mycobacterium avium [2] = experiment: Minimum Inhibitory Concentration in clinical isolates against Mycobacterium avium complex 101; in short: as §1
Mycobacterium kansasii = experiment: Minimum Inhibitory Concentration against clinical isolates of Mycobacterium kansasii S
In short: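 Grown 3 days at 37 °C on a rotary shaker in modified Middlebrook 7H10 broth (agar and malachite green omitted) with 10% OADC and 0.05% Tween 80. Diluted to 1 Klett unit/mL. Tubes held serial 2-fold dilutions in 7H10 broth at pH 5.8, from stocks in water or DMSO, and were shaken at 37 °C for 7–10 days with a drug-free control. MIC was the lowest concentration with no visible turbidity.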

[3] = test system: Mycobacterium tuberculosis; experiment: Minimum Inhibitory Concentration against Mycobacterium tuberculosis ATCC 35801; in short: as §1
[4] = test system: Mycobacterium tuberculosis; experiment: Minimum Inhibitory Concentration against Mycobacterium tuberculosis ATCC 27294; in short: as §1
Mycobacterium avium [5] = experiment: Minimum Inhibitory Concentration in clinical isolates against Mycobacterium avium complex ATCC 49601; in short: as §1
[6] = Mycobacterium tuberculosis, ATCC 27294, read-out: MIC

Structure (SMILES) | MIC (Mycobacterium avium [1]) [µg/mL] | MIC (Mycobacterium avium [2]) [µg/mL] | MIC (Mycobacterium kansasii) [µg/mL] | MIC [3] [µg/mL] | MIC [4, 6] [µg/mL] | MIC (Mycobacterium avium [5]) [µg/mL] | MIC [4] [µg/mL]
CCCCCCCC(C)OC(=O)c1cnc(Cl)cn1 (centres undefined) | 32 (≈ 112 µM) | 32 (≈ 112 µM) | < 0.03 | 0.5 (≈ 1.76 µM) | 1 (≈ 3.51 µM) | – | –
CCCCCCCCC(C)(CCCC)OC(=O)c1cnc(Cl)cn1 (centres undefined) | > 64 | > 64 | 16 (≈ 45.1 µM) | 16 (≈ 45.1 µM) | 16 (≈ 45.1 µM) | – | –
CCCCCCCCCOC(=O)c1cnc(C)cn1 | 32 (≈ 121 µM) | 64 (≈ 242 µM) | 2 (≈ 7.57 µM) | 1 (≈ 3.78 µM) | 1 (≈ 3.78 µM) | – | –
CCCCCC(C)OC(=O)c1cnc(Cl)cn1 (centres undefined) | 32 (≈ 125 µM) | 32 (≈ 125 µM) | < 0.125 | 0.5 (≈ 1.95 µM) | 0.06 (≈ 0.234 µM) | – | –
Cc1cnc(C(=O)O)cn1 | – | 1020 (≈ 7410 µM) | 1020 (≈ 7410 µM) | 64 (≈ 463 µM) | 64 (≈ 463 µM) | > 1020 | –
O=C(O)c1cnc(Cl)cn1 | – | – | 64 (≈ 404 µM) | 64 (≈ 404 µM) | 64 (≈ 404 µM) | > 1020 | –
O=C(Oc1ccc(F)cc1)c1cnccn1 | – | 128 (≈ 587 µM) | 64 (≈ 293 µM) | – | 32 (≈ 147 µM) | 128 (≈ 587 µM) | 32 (≈ 147 µM)
CCCCCCCCCCCC(C)OC(=O)c1cnc(Cl)cn1 (centres undefined) | 32 (≈ 93.9 µM) | 256 (≈ 751 µM) | 0.06 (≈ 0.176 µM) | 0.5 (≈ 1.47 µM) | 2 (≈ 5.87 µM) | – | –
NC(=O)c1cnccn1 [PYRAZINAMIDE] | – | > 2050 | 2050 (≈ 16600 µM) | 32 (≈ 260 µM) | 16 (≈ 130 µM) | > 2050 | –
O=C(O)c1cnccn1 [PYRAZINOIC ACID] | – | > 1020 | 256 (≈ 2060 µM) | 32 (≈ 258 µM) | 32 (≈ 258 µM) | > 1020 | –

From ChEMBL document CHEMBL1128446, “Pyrazinoic acid esters with broad spectrum in vitro antimycobacterial activity” (1995)
